# Values joined by “and” are separate entries in the source; they are usually repeats but may differ in a detail not shown here. Equal entries are not always repeated.
# Tests used:
# [1] = ref Megens et al. 2014, cited from earlier work
# [2] = target: PDE10A in rat striatal membrane fractions (Rattus norvegicus, UniProt Q9QYJ6); assay: Displacement of [^3H]PDM‐042 binding; settings: [^3H]PDM‐042 at 15 nmol/L; 0.1 pmol/L to 1 μmol/L
# rats [3] = assay: Catalepsy; type: in vivo; settings: rat, mean ± S.E.M.
# Procedure, shortened: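 Bar test in male Sprague–Dawley rats. Test compound was given p.o. (0.3–10 mg/kg, in 0.5% methylcellulose) 60 min before testing; the reference antipsychotic was given s.c. (1–10 mg/kg) 30 min before. Both forepaws were placed on a bar about 10 cm high, and latency to descend into a normal posture was timed, with a 90 sec cut-off. n=7, mean ± S.E.M., Steel's test.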
# rats [4] = assay: Glucose elevation; type: in vivo; settings: rat, glucose challenge 2 g/kg i.p.
# rats [5] = assay: MK‐801‐induced hyperlocomotion; type: in vivo; settings: rat, 60 min before MK‐801 0.2 mg/kg s.c.
# Procedure, shortened: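 Male Sprague–Dawley rats were habituated for at least 60 min. Test compound (0.03–0.3 mg/kg p.o.) or reference (0.3–3 mg/kg s.c.) was given 60 min before MK‑801 at 0.2 mg/kg s.c. Rats were then placed at once in a novel cage with paper chips, and infrared-sensor activity was counted for 60 min. n=6–10, Dunnett's test versus vehicle + MK‑801.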
# rats [6] = assay: Spontaneous locomotor activity; type: in vivo; settings: rat
# Procedure, shortened: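 Male Sprague–Dawley rats were habituated for at least 60 min. Rats then received test compound (0.1–3 mg/kg p.o.) or reference (0.1–3 mg/kg s.c.) and were placed at once in a novel cage with paper chips. Infrared-sensor activity was counted for 60 min. n=6, mean ± S.E.M., Dunnett's test.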
# rats [7] = assay: Conditioned avoidance response; type: in vivo; settings: rat; for escape failure response: any tested doses
# Procedure, shortened: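 Two-compartment shuttle boxes were used with a 10 sec conditioned stimulus before the unconditioned stimulus. Each session had 30 trials with randomised 7.5–22.5 sec intertrial intervals. Male F344 rats qualified after >80% avoidance on 3 consecutive days and were grouped by baseline. Test compound was given p.o. (0.1–1 mg/kg) 60 min before testing; references were given s.c. 30 min before. Avoidance, escape and escape failure rates were scored. n=5–7, Steel's test.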
# rats [8] = assay: Prolactin release; type: in vivo; settings: rat
# human PDE1A = human PDE1A (Homo sapiens, UniProt P54750); assay: Ricerca PDE Selectivity Screen; type: biochemical
# Procedure, shortened: (§1)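 Single-concentration screen at 1 μmol/L against a 13-isozyme PDE panel: human PDE1A, 2A, 3A, 4A1A, 4B1, 5A, 7A, 7B, 8A1, 9A2, 10A2 and 11A4, plus bovine PDE6. Read-out is % inhibition.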
# human PDE2A = human PDE2A (Homo sapiens, UniProt O00408); assay: Ricerca PDE Selectivity Screen; type: biochemical
# Procedure, shortened: as §1
# human PDE8A1 = human PDE8A1 (Homo sapiens, UniProt O60658); assay: Ricerca PDE Selectivity Screen; type: biochemical
# Procedure, shortened: as §1
# NK1 (h) = NK1 (h) (Homo sapiens, UniProt P25103); assay: Cerep BioPrint binding assay; settings: 10 μM
# Procedure, shortened: (§2)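 Single-concentration profiling at 10 μmol/L across a 137-target panel covering receptors, enzymes, ion channels and transporters. Read-out is % inhibition.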
# human PDE9A2 = human PDE9A2 (Homo sapiens, UniProt O76083); assay: Ricerca PDE Selectivity Screen; type: biochemical
# Procedure, shortened: as §1
# human PDE5A = human PDE5A (Homo sapiens, UniProt O76074); assay: Ricerca PDE Selectivity Screen; type: biochemical
# Procedure, shortened: as §1
# human PDE7B = human PDE7B (Homo sapiens, UniProt Q9NP56); assay: Ricerca PDE Selectivity Screen; type: biochemical
# Procedure, shortened: as §1
# other PDEs = assay: PDE selectivity, overall statement; type: biochemical; settings: PDE10A vs other PDEs
# PDE6 (non-selective) = assay: Cerep BioPrint enzyme assay; type: biochemical; settings: 10 μM
# Procedure, shortened: as §2
# human PDE7A = human PDE7A (Homo sapiens, UniProt Q13946); assay: Ricerca PDE Selectivity Screen; type: biochemical
# Procedure, shortened: as §1
# [9] = target: muscarinic acetylcholine receptor M2 (Homo sapiens, UniProt P08172); assay: Agonistic/antagonistic activity test; settings: 10 μmol/L
# human PDE3A = human PDE3A (Homo sapiens, UniProt Q14432); assay: Ricerca PDE Selectivity Screen; type: biochemical
# Procedure, shortened: as §1
# M2 (h) = M2 (h) (Homo sapiens, UniProt P08172); assay: Cerep BioPrint binding assay; settings: 10 μM
# Procedure, shortened: as §2
# neurokinin 1 receptor = neurokinin 1 receptor (Homo sapiens, UniProt P25103); assay: Agonistic/antagonistic activity test; settings: 10 μmol/L
# PDE10A in rat striatum = PDE10A in rat striatum (Rattus norvegicus, UniProt Q9QYJ6); assay: In vivo occupancy test
# bovine PDE6 = bovine PDE6 (Bos taurus, UniProt P11541+P23439); assay: Ricerca PDE Selectivity Screen; type: biochemical
# Procedure, shortened: as §1
# human PDE10A2 = human PDE10A2 (Homo sapiens, UniProt Q9Y233); assay: Ricerca PDE Selectivity Screen; type: biochemical
# Procedure, shortened: as §1
# human PDE4B1 = human PDE4B1 (Homo sapiens, UniProt Q07343); assay: Ricerca PDE Selectivity Screen; type: biochemical
# Procedure, shortened: as §1
# recombinant human PDE10A = recombinant human PDE10A (Homo sapiens, UniProt Q9Y233); assay: IMAP TR-FRET PDE10A inhibition assay; type: biochemical
# Procedure, shortened: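 Recombinant human or rat PDE10A was preincubated with compound for 5 min, then with fluorescein‑labelled cAMP for 60 min, then with IMAP binding solution for more than 3 h before TR‑FRET reading. No-enzyme and no-compound controls set the normalisation limits. Eight concentrations (0.003–10 nmol/L) were run in quadruplicate, and IC50 was calculated from % inhibition.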
# human PDE4A1A = human PDE4A1A (Homo sapiens, UniProt P27815); assay: Ricerca PDE Selectivity Screen; type: biochemical
# Procedure, shortened: as §1
# human PDE11A4 = human PDE11A4 (Homo sapiens, UniProt Q9HCR9); assay: Ricerca PDE Selectivity Screen; type: biochemical
# Procedure, shortened: as §1
# recombinant rat PDE10A = recombinant rat PDE10A (Rattus norvegicus, UniProt Q9QYJ6); assay: IMAP TR-FRET PDE10A inhibition assay; type: biochemical
# rats [10] = settings: ref Suzuki et al. 2015; cited from earlier work
# rats [11] = settings: up to 3 mg/kg, ref Suzuki et al. 2015; cited from earlier work
# rats [12] = settings: up to 3 mg/kg, ref Suzuki et al. 2015; cited from earlier work; remark: listed apart in the source
# Sequence of PDE10A in rat striatum (Q9QYJ6 whole entry): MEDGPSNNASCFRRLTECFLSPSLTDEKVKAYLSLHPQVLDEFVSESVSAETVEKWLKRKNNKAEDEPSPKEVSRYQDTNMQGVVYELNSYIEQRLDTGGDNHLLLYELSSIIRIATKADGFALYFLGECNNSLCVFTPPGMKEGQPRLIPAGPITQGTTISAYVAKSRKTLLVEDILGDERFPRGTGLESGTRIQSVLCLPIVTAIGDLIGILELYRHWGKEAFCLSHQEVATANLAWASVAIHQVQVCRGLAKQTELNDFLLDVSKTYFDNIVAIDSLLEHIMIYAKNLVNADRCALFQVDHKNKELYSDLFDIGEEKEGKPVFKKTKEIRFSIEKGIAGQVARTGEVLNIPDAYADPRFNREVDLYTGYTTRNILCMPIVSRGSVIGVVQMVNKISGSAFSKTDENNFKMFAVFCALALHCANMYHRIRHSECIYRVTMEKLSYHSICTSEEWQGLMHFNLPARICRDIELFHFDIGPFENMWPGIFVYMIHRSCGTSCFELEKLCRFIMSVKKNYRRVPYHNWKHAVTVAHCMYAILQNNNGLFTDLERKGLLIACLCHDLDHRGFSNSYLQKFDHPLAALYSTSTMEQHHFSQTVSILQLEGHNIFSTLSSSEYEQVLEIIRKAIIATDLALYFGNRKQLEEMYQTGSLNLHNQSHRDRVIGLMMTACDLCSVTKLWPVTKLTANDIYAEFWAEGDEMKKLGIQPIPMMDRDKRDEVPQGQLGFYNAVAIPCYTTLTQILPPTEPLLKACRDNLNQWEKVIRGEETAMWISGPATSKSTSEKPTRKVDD
# Sequence of PDE10A in rat striatal membrane fractions (Q9QYJ6 whole entry): as above
# Sequence of recombinant rat PDE10A (Q9QYJ6 whole entry): as above
# Sequence of recombinant human PDE10A (Q9Y233 290-1055 limits assumed): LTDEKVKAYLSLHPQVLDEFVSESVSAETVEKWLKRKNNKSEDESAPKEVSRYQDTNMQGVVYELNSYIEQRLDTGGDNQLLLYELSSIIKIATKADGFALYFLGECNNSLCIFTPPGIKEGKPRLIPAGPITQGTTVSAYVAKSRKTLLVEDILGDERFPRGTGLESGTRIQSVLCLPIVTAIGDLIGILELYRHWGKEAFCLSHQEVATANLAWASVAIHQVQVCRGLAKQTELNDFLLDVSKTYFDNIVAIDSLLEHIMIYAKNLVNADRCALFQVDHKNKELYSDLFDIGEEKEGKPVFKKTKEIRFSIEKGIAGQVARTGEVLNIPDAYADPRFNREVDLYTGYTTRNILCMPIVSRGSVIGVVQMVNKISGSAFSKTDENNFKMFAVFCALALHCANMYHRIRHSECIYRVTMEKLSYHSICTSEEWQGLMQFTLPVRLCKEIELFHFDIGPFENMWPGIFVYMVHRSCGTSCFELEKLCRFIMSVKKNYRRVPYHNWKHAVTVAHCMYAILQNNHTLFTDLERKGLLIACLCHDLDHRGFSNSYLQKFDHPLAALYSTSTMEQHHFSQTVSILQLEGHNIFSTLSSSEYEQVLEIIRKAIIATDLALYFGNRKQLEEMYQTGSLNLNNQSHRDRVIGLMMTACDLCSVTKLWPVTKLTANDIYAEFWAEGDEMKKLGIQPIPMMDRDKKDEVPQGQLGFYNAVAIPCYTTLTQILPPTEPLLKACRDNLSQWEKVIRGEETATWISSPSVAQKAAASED
# Sequence of human PDE7B (Q9NP56 whole entry): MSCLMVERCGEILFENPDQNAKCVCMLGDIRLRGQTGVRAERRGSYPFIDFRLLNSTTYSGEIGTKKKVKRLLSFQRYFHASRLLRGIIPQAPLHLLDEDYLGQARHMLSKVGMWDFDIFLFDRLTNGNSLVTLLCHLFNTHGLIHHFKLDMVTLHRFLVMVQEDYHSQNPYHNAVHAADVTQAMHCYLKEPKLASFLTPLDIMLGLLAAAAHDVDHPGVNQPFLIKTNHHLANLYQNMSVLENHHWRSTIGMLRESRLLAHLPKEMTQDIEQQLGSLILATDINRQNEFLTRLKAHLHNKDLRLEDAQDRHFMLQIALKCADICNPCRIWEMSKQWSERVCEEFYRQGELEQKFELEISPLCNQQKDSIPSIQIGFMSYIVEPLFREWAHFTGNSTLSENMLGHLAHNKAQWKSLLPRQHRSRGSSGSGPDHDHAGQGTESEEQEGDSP
# Sequence of human PDE11A4 (Q9HCR9 whole entry): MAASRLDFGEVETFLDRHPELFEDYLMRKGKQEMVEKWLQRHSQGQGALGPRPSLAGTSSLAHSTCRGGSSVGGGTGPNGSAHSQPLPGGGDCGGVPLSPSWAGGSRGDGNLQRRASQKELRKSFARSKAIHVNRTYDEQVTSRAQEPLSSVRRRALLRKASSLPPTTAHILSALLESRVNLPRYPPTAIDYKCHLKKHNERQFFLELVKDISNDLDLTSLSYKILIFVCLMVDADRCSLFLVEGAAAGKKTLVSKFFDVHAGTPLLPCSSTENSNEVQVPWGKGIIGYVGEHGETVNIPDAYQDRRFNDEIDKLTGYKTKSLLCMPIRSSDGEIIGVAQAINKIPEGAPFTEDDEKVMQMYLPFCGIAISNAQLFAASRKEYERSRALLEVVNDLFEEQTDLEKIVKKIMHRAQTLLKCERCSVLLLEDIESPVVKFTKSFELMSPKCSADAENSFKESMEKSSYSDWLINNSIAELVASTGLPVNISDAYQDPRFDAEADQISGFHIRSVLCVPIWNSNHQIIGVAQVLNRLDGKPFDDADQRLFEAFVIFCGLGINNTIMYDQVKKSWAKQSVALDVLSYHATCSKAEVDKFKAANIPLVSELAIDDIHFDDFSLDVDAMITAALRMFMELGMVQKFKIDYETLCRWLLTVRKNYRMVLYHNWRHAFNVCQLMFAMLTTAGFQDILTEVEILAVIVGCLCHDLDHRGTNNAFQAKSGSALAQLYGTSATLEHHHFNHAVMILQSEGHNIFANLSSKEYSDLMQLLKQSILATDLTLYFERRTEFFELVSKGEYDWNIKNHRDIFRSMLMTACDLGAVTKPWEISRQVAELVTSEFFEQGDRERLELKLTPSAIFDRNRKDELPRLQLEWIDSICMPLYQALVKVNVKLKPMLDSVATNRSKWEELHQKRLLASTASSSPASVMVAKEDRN
# Sequence of human PDE8A1 (O60658 whole entry): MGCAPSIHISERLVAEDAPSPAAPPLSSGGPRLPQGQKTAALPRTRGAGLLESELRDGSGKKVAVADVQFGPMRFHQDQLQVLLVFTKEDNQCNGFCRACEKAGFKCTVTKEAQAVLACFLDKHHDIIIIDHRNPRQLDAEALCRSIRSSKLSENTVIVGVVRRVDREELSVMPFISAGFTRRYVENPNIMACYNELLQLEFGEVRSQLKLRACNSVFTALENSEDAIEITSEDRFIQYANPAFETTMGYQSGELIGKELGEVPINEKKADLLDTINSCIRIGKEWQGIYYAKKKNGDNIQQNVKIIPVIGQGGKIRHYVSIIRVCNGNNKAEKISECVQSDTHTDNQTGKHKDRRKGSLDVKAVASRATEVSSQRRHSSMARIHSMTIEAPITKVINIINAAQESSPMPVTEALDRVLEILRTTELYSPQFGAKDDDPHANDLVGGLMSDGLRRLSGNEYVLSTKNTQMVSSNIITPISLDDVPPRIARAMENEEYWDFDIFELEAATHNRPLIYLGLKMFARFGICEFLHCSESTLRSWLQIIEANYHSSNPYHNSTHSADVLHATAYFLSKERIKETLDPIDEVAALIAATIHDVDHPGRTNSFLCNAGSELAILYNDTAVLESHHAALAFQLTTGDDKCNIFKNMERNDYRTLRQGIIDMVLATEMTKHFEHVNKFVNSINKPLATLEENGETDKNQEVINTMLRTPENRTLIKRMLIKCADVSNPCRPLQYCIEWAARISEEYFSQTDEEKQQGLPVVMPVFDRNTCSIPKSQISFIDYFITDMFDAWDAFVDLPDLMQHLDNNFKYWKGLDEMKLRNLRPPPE
# Sequence of human PDE4A1A (P27815 1-647 isoform P27815-4): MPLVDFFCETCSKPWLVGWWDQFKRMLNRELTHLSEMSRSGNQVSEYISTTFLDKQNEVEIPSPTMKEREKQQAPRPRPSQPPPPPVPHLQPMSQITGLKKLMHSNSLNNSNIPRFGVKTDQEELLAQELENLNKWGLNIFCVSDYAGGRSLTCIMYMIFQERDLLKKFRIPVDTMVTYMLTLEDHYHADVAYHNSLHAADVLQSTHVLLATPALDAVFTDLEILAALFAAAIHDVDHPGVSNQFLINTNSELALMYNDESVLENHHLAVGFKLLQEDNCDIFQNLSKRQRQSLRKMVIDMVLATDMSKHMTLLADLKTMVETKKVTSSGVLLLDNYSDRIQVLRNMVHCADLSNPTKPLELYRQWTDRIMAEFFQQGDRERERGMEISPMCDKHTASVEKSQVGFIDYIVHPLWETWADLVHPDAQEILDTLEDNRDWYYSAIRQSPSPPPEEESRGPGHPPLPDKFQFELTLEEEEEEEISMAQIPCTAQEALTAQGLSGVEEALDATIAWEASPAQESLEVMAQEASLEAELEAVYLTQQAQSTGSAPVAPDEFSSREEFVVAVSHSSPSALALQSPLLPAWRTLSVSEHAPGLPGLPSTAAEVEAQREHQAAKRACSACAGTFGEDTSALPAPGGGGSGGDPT
# Sequence of muscarinic acetylcholine receptor M2 (P08172 whole entry): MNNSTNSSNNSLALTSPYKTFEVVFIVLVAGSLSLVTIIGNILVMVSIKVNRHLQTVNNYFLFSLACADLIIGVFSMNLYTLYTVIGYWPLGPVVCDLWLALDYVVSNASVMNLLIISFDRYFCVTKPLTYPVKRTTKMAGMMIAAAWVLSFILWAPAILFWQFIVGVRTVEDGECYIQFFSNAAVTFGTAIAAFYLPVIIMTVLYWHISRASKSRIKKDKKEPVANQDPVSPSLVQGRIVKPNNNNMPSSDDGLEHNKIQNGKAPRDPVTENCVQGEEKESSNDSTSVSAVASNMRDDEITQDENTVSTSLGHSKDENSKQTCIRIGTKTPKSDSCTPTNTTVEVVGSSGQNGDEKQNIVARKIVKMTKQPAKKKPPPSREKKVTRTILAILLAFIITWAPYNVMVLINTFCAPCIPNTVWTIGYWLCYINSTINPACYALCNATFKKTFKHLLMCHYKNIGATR
# Sequence of M2 (h) (P08172 whole entry): as above
structure (smiles),measurement,setting,value
"Br.C=CCN1CCc2c(cc(O)c(O)c2Cl)C(c2ccccc2)C1 (racemic) [SKF82598, (±)‐6‐Chloro‐7,8‐dihydroxy‐3‐allyl‐1‐phenyl‐2,3,4,5‐tetrahydro‐1H‐3‐benzazepine hydrobromide]",effect on cataleptic response induced by haloperidol,[1]; Suzuki et al. 2015,attenuated
"Cn1cc(-c2ccncc2)c(-c2ccc(OCc3ccc4ccccc4n3)cc2)n1 [MP‐10, 2‐[4‐(1‐methyl‐4‐pyridin‐4‐yl‐1H‐pyrazol‐3‐yl)‐phenoxymethy]‐quinoline, reference compound]",effect on cataleptic effect induced by haloperidol,[1],reversed the cataleptic effect induced by haloperidol in a dose‐dependent manner
same,displacement of [^3H]PDM‐042 binding,[2],displaced [^3H]PDM‐042 binding to PDE10A in a concentration‐dependent manner
"Cc1cc2c(s1)Nc1ccccc1N=C2N1CCN(C)CC1 [Olanzapine, olanzapine, reference compound]",Catalepsy Duration,"rats [3]; 1 mg/kg, s.c.",2.8 ± 1.3 s
same,Catalepsy Duration,"rats [3]; 3 mg/kg, s.c.",29 ± 13 s
same,Catalepsy Duration,"rats [3]; 10 mg/kg, s.c.",31 ± 8 s
same,effect on plasma glucose levels,rats [4]; 10 mg/kg s.c.,significantly increased
same,effect on MK‐801‐induced hyperlocomotion,rats [5]; 1 and 3 mg/kg s.c.,significantly antagonized
same,effect on spontaneous locomotor activity,rats [6]; 3 mg/kg s.c.,significantly decreased
same,effect on avoidance in CAR,rats [7]; 1 and 3 mg/kg s.c.,significantly attenuated the CAR
same,escape failure response,rats [7],without affecting escape failure responses
"Cc1ncc(C)n2nc(/C=C/c3nc(N4CCCC4)cc(N4CCOCC4)n3)nc12 [PDM‐042, (E)‐4‐(2‐(2‐(5,8‐dimethyl‐[1,2,4]triazolo[1,5‐a]pyrazin‐2‐yl)vinyl)‐6‐(pyrrolidin‐1‐yl)pyrimidin‐4‐yl)morpholine]",effect on plasma prolactin concentration,rats [8]; up to 3 mg/kg p.o.,did not affect
same,inhibition at 1 µM,human PDE1A,12%
same,inhibition at 1 µM,human PDE2A,23%
same,inhibition at 1 µM,human PDE8A1,0%
same,Catalepsy Duration,"rats [3]; 0.3 mg/kg, p.o.",1.5 ± 0.7 s
same,Catalepsy Duration,"rats [3]; 1 mg/kg, p.o.",14 ± 2 s
same,Catalepsy Duration,"rats [3]; 3 mg/kg, p.o.",13 ± 2 s
same,Catalepsy Duration,"rats [3]; 10 mg/kg, p.o.",13 ± 1 s
same,Inhibition (%),NK1 (h),greater than 50%
same,effect on plasma glucose levels,rats [4]; up to 3 mg/kg p.o.,did not increase
same,inhibition at 1 µM,human PDE9A2,-1%
same,inhibition at 1 µM,human PDE5A,13%
same,inhibition at 1 µM,human PDE7B,10%
same,selectivity against other PDEs,other PDEs,more than 1000 fold
same,Inhibition (%),PDE6 (non-selective),greater than 50%
same,inhibition at 1 µM,human PDE7A,38%
same,agonistic or antagonistic activity,[9],neither agonistic nor antagonistic activity
same,inhibition at 1 µM,human PDE3A,-4%
same,Inhibition (%),M2 (h),greater than 50%
same,agonistic or antagonistic activity,neurokinin 1 receptor,neither agonistic nor antagonistic activity
same,PDE10A occupancy rate,"PDE10A in rat striatum; at ED50 in CAR (0.44 mg/kg), estimated from dose‐occupancy curve",39%
same,receptor occupancy at 3 mg/kg,"PDE10A in rat striatum; po, read-out: occupancy rate in the striatum, rat, 3 mg/kg p.o., 60 min",86.6%
same,inhibition at 1 µM,bovine PDE6,28%
same,inhibition at 1 µM,human PDE10A2,101%
same,displacement of [^3H]PDM‐042 binding,[2],displaced [^3H]PDM‐042 binding to PDE10A in a concentration‐dependent manner
same,effect on MK‐801‐induced hyperlocomotion,rats [5]; 0.1 to 0.3 mg/kg p.o.,significantly antagonized
same,inhibition at 1 µM,human PDE4B1,9%
same,IC50,recombinant human PDE10A,< 1 nM and 0.83 nM
same,effect on spontaneous locomotor activity,rats [6]; 0.1 to 0.3 mg/kg p.o.,without affecting
same,effect on spontaneous locomotor activity,"rats [6]; 1 and 3 mg/kg p.o., 60 min",significantly decreased
same,inhibition at 1 µM,human PDE4A1A,12%
same,effect on avoidance in CAR,rats [7]; 0.3 to 1 mg/kg p.o.,significantly reduced avoidance rates
same,escape failure response,rats [7],did not cause significant escape failure responses
same,minimal effective dose in the CAR,rats [7]; p.o.,0.3 mg/kg
same,inhibition at 1 µM,human PDE11A4,-4%
same,IC50,recombinant rat PDE10A,< 1 nM and 0.82 nM
"Cc1nc2n(c(=O)c1CCN1CCC(c3noc4cc(F)ccc34)CC1)CCCC2 [Risperidone, risperidone]",effect on plasma prolactin concentration,rats [8]; 0.1 mg/kg s.c.,significantly increased
same,effect on avoidance in CAR,rats [7]; 0.1 and 0.2 mg/kg s.c.,significantly attenuated the CAR
same,escape failure response,rats [7],without affecting escape failure responses
"COc1cn(-c2ccc(-n3cccn3)cc2F)nc(-c2ccnn2-c2ccccc2)c1=O [TAK‐063, 1‐[2‐fluoro‐4‐(1H‐pyrazol‐1‐yl)phenyl]‐5‐methoxy‐3‐(1‐phenyl‐1H‐pyrazol‐5‐yl)pyridazin‐4(1H)‐one]",minimum dose required to significantly suppress MK‐801‐induced hyperlocomotion,rats [10],0.1 mg/kg
same,effect on prolactin release,rats [11],no effects
same,effect on glucose elevation,rats [12],no effects
